Measurements: ChEMBL document CHEMBL1157296, “Cytotoxic and antimicrobial benzophenones from the leaves of Tovomita longifolia” (2006)
Converted amounts (≈) assume the structure as drawn. The source made the active and inactive calls. The rule behind the calls is not given here.

Columns and labels:
Assay type in all cases: functional
[1] = tested on: Mycolicibacterium smegmatis; assay: Antimicrobial activity against Mycobacterium smegmatis ATCC 607
Staphylococcus aureus = assay: Antimicrobial activity against Staphylococcus aureus ATCC 6538
Escherichia coli = assay: Antimicrobial activity against Escherichia coli ATCC 9637
Candida albicans = assay: Antimicrobial activity against Candida albicans ATCC 10231
NCI-H460 = assay: Cytotoxicity against human H460 cells
How it was run: (§1)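 Human cancer cell lines of breast (MCF-7), CNS (SF-268) and lung (H-460) origin were tested by the Monks et al. method. All three lines were used throughout to monitor fractions and isolated compounds.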

[2] = tested on: Salmonella enterica subsp. enterica serovar Gallinarum; assay: Antimicrobial activity against Salmonella gallinarum ATCC 9184
Pseudomonas aeruginosa = assay: Antimicrobial activity against Pseudomonas aeruginosa ATCC 27853
Klebsiella pneumoniae = assay: Antimicrobial activity against Klebsiella pneumoniae ATCC 10031
MCF7 = assay: Cytotoxicity against human MCF7 cells; how it was run: as §1
SF-268 = assay: Cytotoxicity against human SF268 cells; how it was run: as §1

Compound: CC1(C)CCC[C@]2(C)Oc3c(c(O)cc(O)c3C(=O)c3ccccc3)C[C@@H]12
- MIC [1]: 6.25 µg/mL (≈ 17.1 µM)
- MIC (Staphylococcus aureus): 12.5 µg/mL (≈ 34.1 µM)
- Activity (Escherichia coli): inactive
- Activity (Candida albicans): inactive
- GI50 (NCI-H460): 2.1 µg/mL (≈ 5.73 µM)
- MIC [2]: 12.5 µg/mL (≈ 34.1 µM)
- MIC (Pseudomonas aeruginosa): 12.5 µg/mL (≈ 34.1 µM)
- MIC (Klebsiella pneumoniae): 6.25 µg/mL (≈ 17.1 µM)
- GI50 (MCF7): 1.8 µg/mL (≈ 4.91 µM)
- GI50 (SF-268): 1.7 µg/mL (≈ 4.64 µM)

Compound: CC(C)=CCC/C(C)=C/COc1cc(O)c(C(=O)c2ccccc2)c(O)c1
- MIC [1]: 12.5 µg/mL (≈ 34.1 µM)
- MIC (Staphylococcus aureus): 12.5 µg/mL (≈ 34.1 µM)
- Activity (Escherichia coli): inactive
- Activity (Candida albicans): inactive
- GI50 (NCI-H460): 4.4 µg/mL (≈ 12 µM)
- Activity [2]: inactive
- Activity (Pseudomonas aeruginosa): inactive
- Activity (Klebsiella pneumoniae): inactive
- GI50 (MCF7): 4.8 µg/mL (≈ 13.1 µM)
- GI50 (SF-268): 2 µg/mL (≈ 5.46 µM)

Compound: COc1cccc2c1C(=O)c1c(O)c3c(c(O)c1C2=O)C[C@@](O)(C(=O)CO)C[C@@H]3O[C@H]1C[C@H](N)[C@H](O)[C@H](C)O1 [DOXORUBICIN]
- GI50 (NCI-H460): 0.42 µg/mL (≈ 0.773 µM)
- GI50 (MCF7): 0.38 µg/mL (≈ 0.699 µM)
- GI50 (SF-268): 0.5 µg/mL (≈ 0.92 µM)

Compound: C[C@@H]1[C@H](O)[C@@H](C)/C=C/C=C/C=C/C=C/C=C/C=C/C=C/[C@H](O[C@@H]2O[C@H](C)[C@@H](O)[C@H](N)[C@@H]2O)C[C@@H]2O[C@](O)(C[C@@H](O)C[C@@H](O)[C@H](O)CC[C@@H](O)C[C@@H](O)CC(=O)O[C@H]1C)C[C@H](O)[C@H]2C(=O)O
- Activity [1]: inactive
- Activity (Staphylococcus aureus): inactive
- Activity (Escherichia coli): inactive
- Activity [2]: inactive
- Activity (Pseudomonas aeruginosa): inactive
- Activity (Klebsiella pneumoniae): inactive

Compound: C=C(C)[C@H](O)CC/C(C)=C/Cc1c(O)cc(O)c(C(=O)c2ccccc2)c1O
- Activity (NCI-H460): inactive
- Activity (MCF7): inactive
- Activity (SF-268): inactive

Compound: CC(C)=CCC/C(C)=C/Cc1c(O)cc(O)c(C(=O)c2ccccc2)c1O
- MIC [1]: 50 µg/mL (≈ 136 µM)
- Activity (Staphylococcus aureus): inactive
- Activity (Escherichia coli): inactive
- Activity (Candida albicans): inactive
- Activity (NCI-H460): inactive
- Activity [2]: inactive
- Activity (Pseudomonas aeruginosa): inactive
- Activity (Klebsiella pneumoniae): inactive
- Activity (MCF7): inactive
- Activity (SF-268): inactive

Compound: CC(C)=CCC[C@]1(C)Oc2c(c(O)cc(O)c2C(=O)c2ccccc2)C[C@@H]1O
- MIC [1]: 25 µg/mL (≈ 65.4 µM)
- Activity (Staphylococcus aureus): inactive
- Activity (Escherichia coli): inactive
- Activity (Candida albicans): inactive
- GI50 (NCI-H460): 6.5 µg/mL (≈ 17 µM)
- Activity [2]: inactive
- Activity (Pseudomonas aeruginosa): inactive
- MIC (Klebsiella pneumoniae): 25 µg/mL (≈ 65.4 µM)
- GI50 (MCF7): 6.8 µg/mL (≈ 17.8 µM)
- GI50 (SF-268): 5.6 µg/mL (≈ 14.6 µM)

Compound: C=C(CCC=C(C)C)[C@H](O)Cc1c(O)cc(O)c(C(=O)c2ccccc2)c1O
- GI50 (NCI-H460): 7.8 µg/mL (≈ 20.4 µM)
- GI50 (MCF7): 6.7 µg/mL (≈ 17.5 µM)
- GI50 (SF-268): 6.5 µg/mL (≈ 17 µM)

Compound: CN[C@@H]1[C@H](O[C@H]2[C@H](O[C@H]3[C@H](O)[C@@H](O)[C@H](N=C(N)N)[C@@H](O)[C@@H]3N=C(N)N)O[C@@H](C)[C@]2(O)C=O)O[C@@H](CO)[C@H](O)[C@H]1O.CN[C@@H]1[C@H](O[C@H]2[C@H](O[C@H]3[C@H](O)[C@@H](O)[C@H](N=C(N)N)[C@@H](O)[C@@H]3N=C(N)N)O[C@@H](C)[C@]2(O)C=O)O[C@@H](CO)[C@H](O)[C@H]1O.O=S(=O)(O)O.O=S(=O)(O)O.O=S(=O)(O)O [STREPTOMYCIN SULFATE]
- MIC [1]: 12.5 µg/mL
- MIC (Staphylococcus aureus): 12.5 µg/mL
- MIC (Escherichia coli): 6.25 µg/mL
- Activity (Candida albicans): inactive
- MIC [2]: 3.12 µg/mL
- MIC (Pseudomonas aeruginosa): 1.56 µg/mL
- MIC (Klebsiella pneumoniae): 3.12 µg/mL
